Assay results published in ChEMBL document CHEMBL5614410, “Design, Synthesis, and Evaluation of p53Y220C Acetylation Targeting Chimeras (AceTACs)” (J Med Chem, 2024).
Activity calls are given as the source filed them. The rule behind the calls is not given here.

Columns and labels:
[1] = test system: NCI-H1299; assay: Antiproliferative activity against p53-null human NCI-H1299 cells assessed as reduction in cell viability at 0.47 to 15 uM incubated for 3 days by WST-8 assay; format: functional, cell-based; settings: dose 0.47-15 µM, time 3.0 day
Procedure, shortened: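 p53-null NCI-H1299 cells were exposed to compound across the concentration series for 72 h before the viability read-out. Data are mean ± SD from three independent experiments.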

[2] = test system: Cellular tumor antigen p53 (Homo sapiens), P04637 [Y220C]; assay: Induction of p53Y220C mutant acetylation in human BXPC-3 cells expressing p300/CBP assessed as increase in p53 acetylation at lysine 382 residue at 1 to 10 uM incubated for 24 hrs by western blot analysis; format: cell-based; settings: dose 1-10 µM
Procedure, shortened: (§1)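 BxPC3 or NUGC-3 cells, which endogenously carry p53Y220C, were dosed at 1, 3 or 10 μM (or DMSO) for 24 h. Lysates were immunoblotted for p53 and p53 K382ac, with vinculin loading control. Blots are representative of two independent experiments.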

[3] = test system: Cellular tumor antigen p53 (Homo sapiens), P04637 [Y220C]; assay: Induction of p53Y220C mutant acetylation in human NUGC-3 cells expressing p300/CBP assessed as increase in p53 acetylation at lysine 382 residue at 1 to 10 uM incubated for 24 hrs by western blot analysis; format: cell-based; settings: dose 1-10 µM; procedure, shortened: as §1
[4] = test system: NUGC-3; assay: Antiproliferative activity against human NUGC-3 cells harboring p53Y220C mutant assessed as inhibition of cell growth incubated for 72 hrs by WST-8 assay; format: functional
Procedure, shortened: (§2)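 BxPC3 or NUGC-3 cells were treated with DMSO or compound over a concentration range for 72 h before the viability read-out. Values are mean ± SD of technical triplicates from three biological experiments.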

[5] = test system: BXPC-3; assay: Antiproliferative activity against human BXPC-3 cells harboring p53Y220C mutant assessed as inhibition of cell growth incubated for 72 hrs by WST-8 assay; format: functional; procedure, shortened: as §2
[6] = test system: CREB-binding protein/Histone acetyltransferase p300/Cellular tumor antigen p53 (Homo sapiens), P04637+Q09472+Q92793 [Y220C]; assay: AceTAC activity at FLAG-tagged p53Y220C mutant (unknown origin) expressed in human NCI-H1299 cells expressing p300/CBP assessed as increase in p53 acetylation at lysine 382 residue at 10 uM incubated for 24 hrs by western blot analysis relative to control; format: cell-based
Procedure, shortened: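 NCI-H1299 (p53Y220C) cells were treated at 0.1–10 μM (0.1, 0.3, 1, 3 or 10 μM) for 24 h. Lysates were Western blotted for p53 and p53K382ac, with vinculin as loading control. p53K382ac was normalised to total p53Y220C and quantified from two or three independent experiments.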

[7] = test system: CREB-binding protein/Histone acetyltransferase p300/Cellular tumor antigen p53 (Homo sapiens), P04637+Q09472+Q92793 [Y220C]; assay: AceTAC activity at FLAG-tagged p53Y220C mutant (unknown origin ) expressed in human NCI-H1299 cells expressing p300/CBP assessed as increase in p53 acetylation at lysine 382 residue at 1 uM incubated for 24 hrs by western blot analysis; format: cell-based
Procedure, shortened: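 NCI-H1299 cells stably expressing p53Y220C, treated 24 h at 1 or 10 μM. Lysates were Western blotted for total p53 and p53 K382ac, with vinculin as loading control. Blots are representative of at least two independent experiments.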

[8] = test system: NCI-H1299; assay: Antiproliferative activity against human NCI-H1299 cells expressing p53Y220C mutant assessed as reduction in cell viability incubated for 3 days by WST-8 assay; format: functional; settings: NCI-H1299, 72 h, time 3 day
Procedure, shortened: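 NCI-H1299 p53Y220C cells were exposed to compound over a concentration range for 72 h, in some runs after 72 h of control or p300 siRNA, before the viability read-out. Values are mean ± SD of three independent experiments.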

[9] = test system: Cellular tumor antigen p53 (Homo sapiens), P04637 [Y220C]; assay: Stabilization of p53Y220C mutant (unknown origin) expressed in human NCI-H1299 cells assessed as increase in melting temperature incubated for 1 hr by CETSA analysis; format: cell-based
Procedure, shortened: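 CETSA: NCI-H1299 (p53Y220C) stable cells were treated with DMSO or 100 μM for 1 h, then heated from 32 to 50 °C. Soluble p53 was detected by Western blot. Results are representative of at least two independent experiments.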

| Compound | Activity [6] [%] | Activity [7] | GI50 [8] [µM] | other results |
| --- | --- | --- | --- | --- |
| COc1ccc(CCc2nc3cc(-c4c(C)noc4C)ccc3n2CCN2CCOCC2)cc1F |  |  |  | Activity [1]: inactive; Activity [2]: inactive; Activity [3]: inactive; Activity [4]: inactive; Activity [5]: inactive |
| CCn1c2ccc(CNCCCCCCCC(=O)NCCOc3ccc(CCc4nc5cc(-c6c(C)noc6C)ccc5n4CCN4CCOCC4)cc3F)cc2c2ccc(-c3cc(C)cs3)cc21 | 196 | Active | 4 |  |
| CCn1c2ccc(CNCCC(=O)NCCOc3ccc(CCc4nc5cc(-c6c(C)noc6C)ccc5n4CCN4CCOCC4)cc3F)cc2c2ccc(-c3cc(C)cs3)cc21 | 70 |  | 13 |  |
| CCn1c2ccc(CNCCCCC(=O)NCCOc3ccc(CCc4nc5cc(-c6c(C)noc6C)ccc5n4CCN4CCOCC4)cc3F)cc2c2ccc(-c3cc(C)cs3)cc21 | 202 | Active | 4 |  |
| CCn1c2ccc(CNCCCC(=O)NCCOc3ccc(CCc4nc5cc(-c6c(C)noc6C)ccc5n4CCN4CCOCC4)cc3F)cc2c2ccc(-c3cc(C)cs3)cc21 | 195 | Active | 4 |  |
| CCn1c2ccc(CNCCOCCOCCC(=O)NCCOc3ccc(CCc4nc5cc(-c6c(C)noc6C)ccc5n4CCN4CCOCC4)cc3F)cc2c2ccc(-c3cc(C)cs3)cc21 | 205 | Active | 4 |  |
| CCn1c2ccc(CNCCOCCOCCOCCOCCC(=O)NCCOc3ccc(CCc4nc5cc(-c6c(C)noc6C)ccc5n4CCN4CCOCC4)cc3F)cc2c2ccc(-c3cc(C)cs3)cc21 | 198 | Active | 4 |  |
| C=C(C)C(=O)n1cc(C)c2c(-c3ccc4c(c3)CCN(C)C4)cncc21 |  |  |  | ΔTm [9]: 8.3 °C |
